MEKK2 mut-MEK5 = signal of MEK5 binding to mutant human MEKK2 PB1 domain; bead flow cytometry, Alexa488-MEK5 binding to MEKK2 mutant; percent response, % at 10 µM; hit rate 0.35% among 290,000; AID 1530; in the data active = percent response above about 24%, passing the limit was not always enough
STK33 inh = human STK33 kinase inhibition; Q9BYT3; AID 2661; hit rate 0.073% among 320,000; inhibition, % at 10 µM; purified STK33, MBP phosphorylation, ADP-Glo luminescence;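 active = inhibition at or above 25%, using the most active replicate where run in duplicate; inactive = inhibition below 25%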
GSK3beta inhib = human GSK3beta kinase inhibition; AID 2097; GST-GSK3beta kinase, ADP-Glo luminescence, 60 min; active compounds read low; hit rate 0.038% among 300,000; activity score (negative = inhibition), % at 10 µM; P49841;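 active = more than half of replicate wells score below -50%, meaning over 50% inhibition versus plate controls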
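Assay system: GST-fused GSK3beta enzyme, cell-free / Medium: Tris pH 7.5 buffer with MgCl2, DTT, BSA, heparin / Also added: peptide substrate plus 25 µM ATP (final) / Compound: 10 µM single point / Timing: kinase reaction with compound 60 min at room temperature / Detection: ADP-Glo luminescence / Benchmarks: DMSO neutral wells and GW8510 at 20 µM as positive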
MEKK2 WT-MEK5 = raises or lowers MEK5 binding to wildtype human MEKK2 PB1 domain. bead flow cytometry, Alexa488-MEK5 binding to MEKK2 WT; actives lie on both sides. binding response (% of control), % at 10 µM. Q9Y2U5. hit rate 1.1% among 290,000; in the data active = binding response below about 67% or above about 130%
GSK3 alpha inh = blocks human GSK-3 alpha kinase | P49840 | ADP-Glo luminescence, 60 min | inhibition, % at 10 µM | hit rate 0.1% among 320,000 | AID 2650;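 active = more than half of replicates show inhibition above 20%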;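 note: GST-tagged GSK-3 alpha with peptide substrate and 25 µM ATP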
Target sequence (P49840 whole entry, looked up): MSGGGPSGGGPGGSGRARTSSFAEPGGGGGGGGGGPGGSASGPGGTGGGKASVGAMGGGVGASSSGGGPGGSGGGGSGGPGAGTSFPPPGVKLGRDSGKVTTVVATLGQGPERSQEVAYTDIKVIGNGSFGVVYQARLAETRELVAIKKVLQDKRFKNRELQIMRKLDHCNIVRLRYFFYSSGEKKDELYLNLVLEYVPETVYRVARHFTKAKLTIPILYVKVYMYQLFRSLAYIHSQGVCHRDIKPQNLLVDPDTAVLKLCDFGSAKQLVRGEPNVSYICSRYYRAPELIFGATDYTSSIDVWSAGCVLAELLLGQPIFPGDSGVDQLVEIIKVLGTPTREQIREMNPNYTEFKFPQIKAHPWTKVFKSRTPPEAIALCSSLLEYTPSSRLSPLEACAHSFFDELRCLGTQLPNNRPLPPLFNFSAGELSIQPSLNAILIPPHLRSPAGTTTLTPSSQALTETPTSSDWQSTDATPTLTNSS
MEKK3 PB1 HTS = MEKK3-MEK5 PB1 interaction, increase or decrease; Q99759; bead-based flow cytometry, Alexa488-MEK5 binding to MEKK3; actives lie on both sides; 0 = blocked by unlabeled MEK5, 100 = vehicle; binding response (% of control), % at 10 µM; hit rate 1.4% among 290,000; AID 1529;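 active = binding response more than 3 SD above or below the average of its plate-row segment, actives on both sides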;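 note: Alexa488 bead fluorescence after subtracting the streptavidin-only scavenger bead signal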
Of the large screens only hits and unclear results are named; the others gave an inactive call; [ ] = another dose, or the depositor's remark. The list is not random: actives were taken first. Their share in the collection is about 2.1%.

S=C(Nc1ccc(Cl)cc1)c1nc2ccccc2[nH]1	MEKK3 PB1 HTS 128.0
CCN1C(=O)C2C(c3ccc(O)c(OC)c3)NC(C)(C(=O)OC)C2C1=O (stereo not given)	none
CCN1CCc2nc(NC(=O)C(c3ccccc3)c3ccccc3)sc2C1	none
Cc1nnc(NCCc2ccccc2)c2ccccc12	none
COc1cc(/C=N/N=C2/C(=O)Nc3ccccc32)ccc1O	STK33 inh 38
CCC1CCCCN1CCCNC(=O)c1ccc(/C=C2/Sc3ccccc3NC2=O)cc1 (stereo not given)	MEKK2 WT-MEK5 151
COc1ccc(/C=C2/Sc3ccc(C(=O)NCCN4CCCCCC4)cc3NC2=O)cc1	MEKK2 mut-MEK5 71, MEKK2 WT-MEK5 281
CN1CCN(c2ccc(NC(=O)c3sc4ccccc4c3Cl)cc2)CC1	none
CCOC(=O)c1c(-c2ccccc2)csc1/N=C/C1C(=O)CCCC1=O	MEKK2 mut-MEK5 70
Oc1ccc(-c2nnc(SCc3ccccc3)o2)cc1	none (no result: GSK3beta inhib)
COc1ccccc1-n1cc([C@@H]2C[C@H]3CN(c4ccccc4)C(=O)[C@]34CCCN24)cn1	MEKK2 mut-MEK5 138
COc1ccc(/C=C2\Sc3ccc(C(=O)NCCCN4CCCC4)cc3N(C)C2=O)cc1OC	MEKK2 mut-MEK5 35, MEKK2 WT-MEK5 202
CC12CN3CC(C)(CN(C1)C3c1ccc(Cl)cc1)C2 (stereo not given)	none
Cc1ccc(-n2nnnc2CSc2nnc(-c3ccc(O)cc3)o2)cc1	GSK3 alpha inh 67
COc1ccc2nc(C)cc(NCc3ccc(F)cc3)c2c1	MEKK3 PB1 HTS 54[inhibitor] (no result: MEKK2 mut-MEK5, MEKK2 WT-MEK5)
Cc1ccc(S(=O)(=O)NC(=NC(Cc2ccccc2)C(=O)O)c2ccccc2)cc1 (stereo not given)	none (no result: GSK3beta inhib)
Cc1ccc(-c2cn3nc(-c4ccccc4)c(-c4ccccc4)nc3n2)cc1	none
N#C/C(=C(\O)Cc1ccccc1)c1nc2ccccc2[nH]1	none
O=C1NC(=O)/C(=C/c2ccc(O)cc2)S1	STK33 inh 33
O=C(CCc1ccccc1)Nc1ccnn1C1CCN(C/C=C/c2ccccc2)CC1	MEKK2 mut-MEK5 27
CCCCC(=O)Nc1nnc(CCOC)s1	none
C/C(=N\NC(=O)c1nnn(-c2nonc2N)c1CSc1ccc(C)cc1)c1ccco1	none
CCN(CC)CCNc1ncnc2c1sc1nc(N3CCCC3)c3c(c12)CC(C)(C)OC3	MEKK2 WT-MEK5 150
Cc1ccsc1C1C2=C(CC(C)(C)CC2=O)Nc2ncnn21 (stereo not given)	GSK3 alpha inh 63
COc1ccc(-c2cnc(N)n2C)cc1	MEKK2 WT-MEK5 -8.0
CC(=O)OCC1=C(C(=O)O)N2C(=O)C(NC(=O)C(C)Cn3nc(C)c(Cl)c3C)C2SC1 (stereo not given)	none
CCN(CC)CCNC(=O)C1CCN(S(=O)(=O)c2c(C)noc2/C=C/c2ccccc2F)CC1	MEKK2 WT-MEK5 136.0
O=C(NCCS(=O)(=O)N1CCN(Cc2ccccc2)CC1)c1ccc(F)cc1	none (no result: MEKK2 mut-MEK5, MEKK2 WT-MEK5, MEKK3 PB1 HTS)
N#Cc1ccc(OCC(=O)NCCCn2ccnc2)cc1	none (no result: MEKK2 mut-MEK5, GSK3beta inhib, MEKK2 WT-MEK5, MEKK3 PB1 HTS)
COC(=O)c1ccc2c(c1)C(C)(C)C(/C=C/c1ccc(O)cc1)=[N+]2C	MEKK2 WT-MEK5 51[inhibitor]
Cc1ccc(NC(=O)c2snc3c(=O)[nH]cnc23)cc1C	none (no result: STK33 inh, GSK3beta inhib, GSK3 alpha inh)
O=C(NCCc1ccc(C(F)(F)F)cc1)c1ccc(Cl)nc1	none
COc1cc(C)c2c(c1C=O)Oc1c(c(C)c(O)c3c1C(O)OC3=O)OC2=O (stereo not given)	STK33 inh 44
COc1ccc(OC)c(-c2csc(NC(=O)CSc3ccc(Br)cc3)n2)c1	none
Cc1ccccc1N1CCN(CCCN2C(=O)CC(=C(c3ccccc3)c3ccccc3)C2=O)CC1	none
N#CC1=C2SCN(Cc3ccccc3)CN2C(=O)CC1c1ccccc1F (stereo not given)	GSK3 alpha inh 61
CN(CCC#N)C(=O)COC(=O)c1ccccc1OCc1ccccc1Cl	none
Cc1ccc(S(=O)(=O)Nc2cccc3ncccc23)s1	MEKK2 WT-MEK5 -1.0[inhibitor], MEKK3 PB1 HTS 1.0[inhibitor]
CN(C)c1ccc(C2(c3ccc(N(C)C)cc3)OC(=O)c3cc(N)ccc32)cc1	none
CCC1(C)NC(=O)N(CC(=O)Nc2sc3c(c2C(N)=O)CCC3)C1=O (stereo not given)	GSK3 alpha inh 58
CCN(CC)C(=O)c1ccc(/C=C/c2c[nH]c3ccccc23)[n+](C)c1	none
O=C1Nc2cc(C(=O)NCCCN3CCCC3)ccc2S/C1=C\c1ccccc1	MEKK2 WT-MEK5 153
CC(=O)NNC(=O)c1sc(=S)n(C)c1C	MEKK2 WT-MEK5 -5.0
NC(=O)c1c(NC(=O)CN2C(=O)CCC2=O)sc2c1CCCCC2	none
COc1ccc(C(=O)N2CCN(C)C(=O)[C@@H]2C)cc1OC1CCN(C(C)=O)CC1	none
O=C(/C(=C\c1ccccc1)c1nc2ccccc2[nH]1)c1ccc(Cl)cc1	MEKK2 WT-MEK5 5.0
CCCN(CCC)c1ccc(/C=C/c2ccc3cc(OCC)ccc3n2)cc1	MEKK2 mut-MEK5 51 (no result: MEKK2 WT-MEK5)
COc1ccc(/C=N/NC(=O)CNC(=O)COc2ccccc2)cc1	MEKK2 WT-MEK5 4.0
CCCCN(C)CCNC(=O)c1cc(-c2cccnc2)nc2ccc(S(=O)(=O)N3CCC(C)CC3)cc12	MEKK2 WT-MEK5 136.0
O=C(O)c1cc(N/N=C/c2c(O)ccc3ccccc23)ccc1Cl	STK33 inh 44
FC(F)(F)c1ccccc1NC(=S)NN=C1CCCCCC1	none
CCCCc1cc2c(cn1)=C(OC(=O)c1cnc3ccccc3n1)C(C)(OC(=O)CC)C(=O)C=2 (stereo not given)	MEKK2 WT-MEK5 143 (no result: STK33 inh, GSK3beta inhib, GSK3 alpha inh)
Cc1ccc(C2C3=C(CC(C)(C)CC3=O)Nc3n[nH]c(C)c32)cc1 (stereo not given)	GSK3beta inhib -60, GSK3 alpha inh 77
Cc1ccc(S(=O)(=O)N(CCCO)Cc2cc3c(C)ccc(C)c3[nH]c2=O)cc1	MEKK2 WT-MEK5 -2.0
Cc1ccc(C(C)C)c(OCc2nn(CC(=O)c3ccc(Cl)cc3)c3[n+]2CCCCC3)c1	MEKK2 WT-MEK5 192
O=C(NCc1ccncc1)c1ccc(Cn2cc(C(F)(F)F)ccc2=O)cc1	none
Cc1cnc(=O)[nH]c1SCc1ccc([N+](=O)[O-])cc1	none
Cc1cnc(NC(=O)CSc2nnc(N)s2)s1	MEKK2 WT-MEK5 -8.0
CC(C)=CCN1CCN(Cc2cn[nH]c2C2CCCCC2)CC1CCO (stereo not given)	none
COc1cc(/C=C/C(=O)O)cc(S(=O)(=O)N2CCN(S(=O)(=O)c3ccc(Cl)cc3)CC2)c1OC	none

Source: PubChem BioAssay (several laboratories)
